Data from ChEMBL document CHEMBL1821586, “Identification and biological activities of new taccalonolide microtubule stabilizers” (J Med Chem, 2011).
pIC50: −log10 of the molar value. Blank lines part the entries; values can stand above or below the molecule they belong to. The source made the active and inactive calls. The calls are words filed in the database; no cut-off is given here.

Columns and labels:
HeLa [1] = assay: Cell cycle arrest in human HeLa cells assessed as accumulation of cells at G2/M phase at 12 nM after 18 hrs by flow cytometric analysis; type: functional, cell-based
Method in brief: (§1)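 DNA stained with propidium iodide (Krishan's reagent); DNA content measured by flow cytometry and plotted as PI intensity vs events.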

HeLa [2] = assay: Induction of interphase microtubule bundling in human HeLa cells at 0.5 uM after 18 hrs by indirect immunofluorescence analysis; type: cell-based
[3] = Antitumor activity against mouse 16/C cells allografted in mouse B6C3F1 assessed as delay in tumor growth at 73.5 mg/kg, iv relative to control; type: functional
Method in brief: (§2)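 Mammary 16/C fragments implanted s.c. bilaterally in female B6C3F1 mice on day 0, 5 mice/group, IV dosing in 0.2 ml. Tumors measured 2–3 times weekly. T-C = median days for treated vs control tumors to reach 1000 mg. Gross log cell kill = (T-C)/3.32×Td, with Td the doubling time from a log-linear fit of control tumor growth.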

[4] = Antitumor activity against mouse 16/C cells allografted in mouse B6C3F1 assessed as decrease in tumor mass at 73.5 mg/kg, iv; type: functional
Method in brief: (§3)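 Female B6C3F1 mice (mean 19.3 ± 1.0 g) carried bilateral s.c. Mammary 16/C tumor fragments implanted day 0, 5 mice/group. […] All were given IV in 0.2 ml. Tumor mass = L×W²/2, measured 2–3 times weekly. %T/C = treated/control median mass, zeros included, taken when control tumors reach ~700–1200 mg.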

HeLa [5] = assay: Inhibition of beta tubulin in human HeLa cells assessed asultiple abnormal mitotic spindle formation at 12 nM after 18 hrs by immunofluorescence analysis; type: cell-based
[6] = Antitumor activity against mouse 16/C cells allografted in mouse B6C3F1 assessed as gross log cell killing at 73.5 mg/kg, iv relative to control; type: functional
Mus musculus [7] = assay: Toxicity in B6C3F1 mouse allografted with mouse 16/C cells assessed as mean body weight loss at 73.5 mg/kg, iv (reference value: -2.2%); type: organism-based; set-up: dose 73.5 mg/kg, route intravenous; conditions: in vivo
HeLa [8] = assay: Antiproliferative activity against human HeLa cells after 48 hrs by SRB assay; type: functional, cell-based
Method in brief: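 HeLa cells grown in BME with 10% FBS and 50 µg/ml gentamicin, drug-treated 48 h, proliferation read by SRB assay.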

HeLa [9] = assay: Inhibition of beta tubulin in human HeLa cells assessed asultiple abnormal mitotic spindle formation at 0.32 uM after 18 hrs by immunofluorescence analysis; type: cell-based
HeLa [10] = assay: Induction of interphase microtubule bundling in human HeLa cells at 0.32 uM after 18 hrs by indirect immunofluorescence; type: cell-based
HeLa [11] = assay: Cell cycle arrest in human HeLa cells assessed as accumulation of cells at G2/M phase at 0.32 uM after 18 hrs by flow cytometric analysis; type: functional, cell-based; method in brief: as §1
HeLa [12] = assay: Induction of interphase microtubule bundling in human HeLa cells at 13.5 uM after 18 hrs by indirect immunofluorescence; type: cell-based
HeLa [13] = assay: Inhibition of beta tubulin in human HeLa cells assessed asultiple abnormal mitotic spindle formation at 13.5 uM after 18 hrs by immunofluorescence analysis; type: cell-based
HeLa [14] = assay: Cell cycle arrest in human HeLa cells assessed as accumulation of cells at G2/M phase at 13.5 uM after 18 hrs by flow cytometric analysis; type: functional, cell-based; method in brief: as §1
HeLa [15] = assay: Inhibition of beta tubulin in human HeLa cells assessed asultiple abnormal mitotic spindle formation at 0.8 uM after 18 hrs by immunofluorescence analysis; type: cell-based
HeLa [16] = assay: Induction of interphase microtubule bundling in human HeLa cells at 0.8 uM after 18 hrs by indirect immunofluorescence analysis; type: cell-based
HeLa [17] = assay: Cell cycle arrest in human HeLa cells assessed as accumulation of cells at G2/M phase at 0.8 uM after 18 hrs by flow cytometric analysis; type: functional, cell-based
[18] = Toxicity in B6C3F1 mouse allografted with mouse 16/C cells assessed as lethality at 90 mg/kg, iv administered on days 1,4,6, 8, 9, 10 and 11 measured after 12 days relative to control; type: organism-based; set-up: dose 90 mg/kg, route intravenous; conditions: in vivo, read-out: Activity
Method in brief: (§4)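 Female B6C3F1 mice, 5 per group, bore bilateral s.c. Mammary 16/C fragments. Taccalonolides in DMSO:Cremophor diluted with water were given i.v. on days 1, 4, 6 plus a later dose (A, N) or days 8, 9, 11 (E). Mice were weighed and observed daily, and lethality was recorded per group.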

HeLa [19] = assay: Inhibition of beta tubulin in human HeLa cells assessed asultiple abnormal mitotic spindle formation at 2.5 uM after 18 hrs by immunofluorescence analysis; type: cell-based
[20] = Toxicity in B6C3F1 mouse allografted with mouse 16/C cells assessed as lethality at 54 mg/kg, iv administered on days 1,4,6, 8, 9, 10 and 11 measured after 12 days relative to control; type: organism-based; set-up: dose 54 mg/kg, route intravenous; conditions: in vivo, read-out: Activity; method in brief: as §4
[21] = Antitumor activity against mouse 16/C cells allografted in mouse B6C3F1 assessed as delay in tumor growth at 54 mg/kg, iv administered on days 1,4,6, 8, 9, 10 and 11 relative to control; type: functional; method in brief: as §2
[22] = Antitumor activity against mouse 16/C cells allografted in mouse B6C3F1 assessed as gross log cell killing at 90 mg/kg, iv administered on days 1,4,6, 8, 9, 10 and 11 relative to control; type: functional
Method in brief: (§5)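 Mammary 16/C tumor fragments implanted bilaterally s.c. in female B6C3F1 mice on day 0, 5 mice/group. Taccalonolides in 50% DMSO:50% Cremophor stock, diluted with sterile water, given i.v. in 0.2 ml on days 1, 4, 6, plus one dose 2–3 days later (A, N) or further doses days 8, 9, 11 (E). Tumor mass = length × width²/2, measured 2–3 times weekly. Gross log cell kill = (T-C)/3.32 × Td, with T-C the days to 1000 mg.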

HeLa [23] = assay: Cell cycle arrest in human HeLa cells assessed as accumulation of cells at G2/M phase at 2.5 uM after 18 hrs by flow cytometric analysis; type: functional, cell-based; method in brief: as §1
[24] = Antitumor activity against mouse 16/C cells allografted in mouse B6C3F1 assessed as decrease in tumor mass at 90 mg/kg, iv administered on days 1,4,6, 8, 9, 10 and 11 relative to control; type: functional; method in brief: as §3
[25] = Antitumor activity against mouse 16/C cells allografted in mouse B6C3F1 assessed as gross log cell killing at 54 mg/kg, iv administered on days 1,4,6, 8, 9, 10 and 11 relative to control; type: functional; method in brief: as §5
[26] = Antitumor activity against mouse 16/C cells allografted in mouse B6C3F1 assessed as decrease in tumor mass at 54 mg/kg, iv administered on days 1,4,6, 8, 9, 10 and 11 relative to control; type: functional; method in brief: as §3
HeLa [27] = assay: Induction of interphase microtubule bundling in human HeLa cells at 2.5 uM after 18 hrs by indirect immunofluorescence analysis; type: cell-based
Mus musculus [28] = assay: Toxicity in B6C3F1 mouse allografted with mouse 16/C cells assessed as mean body weight loss at 90 mg/kg, iv administered on days 1,4,6, 8, 9, 10 and 11 (reference value: -2.2%); type: organism-based; set-up: dose 90 mg/kg, route intravenous; conditions: in vivo
[29] = Antitumor activity against mouse 16/C cells allografted in mouse B6C3F1 assessed as delay in tumor growth at 90 mg/kg, iv administered on days 1,4,6, 8, 9, 10 and 11 relative to control; type: functional; method in brief: as §2
Mus musculus [30] = assay: Toxicity in B6C3F1 mouse allografted with mouse 16/C cells assessed as mean body weight loss at 54 mg/kg, iv administered on days 1,4,6, 8, 9, 10 and 11 (reference value: -2.2%); type: organism-based; set-up: dose 54 mg/kg, route intravenous; conditions: in vivo
HeLa [31] = assay: Induction of interphase microtubule bundling in human HeLa cells at 57 uM after 18 hrs by indirect immunofluorescence; type: cell-based
HeLa [32] = assay: Inhibition of beta tubulin in human HeLa cells assessed asultiple abnormal mitotic spindle formation at 57 uM after 18 hrs by immunofluorescence analysis; type: cell-based
HeLa [33] = assay: Cell cycle arrest in human HeLa cells assessed as accumulation of cells at G2/M phase at 111 uM after 18 hrs by flow cytometric analysis; type: functional, cell-based; method in brief: as §1
HeLa [34] = assay: Induction of interphase microtubule bundling in human HeLa cells at 3.5 uM after 18 hrs by indirect immunofluorescence analysis; type: cell-based
HeLa [35] = assay: Inhibition of beta tubulin in human HeLa cells assessed asultiple abnormal mitotic spindle formation at 3.5 uM after 18 hrs by immunofluorescence analysis; type: cell-based
HeLa [36] = assay: Cell cycle arrest in human HeLa cells assessed as accumulation of cells at G2/M phase at 3.5 uM after 18 hrs by flow cytometric analysis; type: functional, cell-based; method in brief: as §1
HeLa [37] = assay: Inhibition of beta tubulin in human HeLa cells assessed asultiple abnormal mitotic spindle formation at 0.6 uM after 18 hrs by immunofluorescence analysis; type: cell-based
HeLa [38] = assay: Cell cycle arrest in human HeLa cells assessed as accumulation of cells at G2/M phase at 0.6 uM after 18 hrs by flow cytometric analysis; type: functional, cell-based; method in brief: as §1
HeLa [39] = assay: Induction of interphase microtubule bundling in human HeLa cells at 0.6 uM after 18 hrs by indirect immunofluorescence; type: cell-based

SMILES: CC(=O)O[C@H]1C(=O)[C@@]2(C)[C@H]([C@H](OC(=O)c3ccccc3)[C@]3(O)C[C@H](OC(=O)[C@H](O)[C@@H](NC(=O)c4ccccc4)c4ccccc4)C(C)=C1C3(C)C)[C@]1(OC(C)=O)CO[C@@H]1C[C@@H]2O [PACLITAXEL]
- Activity (HeLa [1]): Active
- Activity (HeLa [2]): Active
- Time [3]: 19 days
- T/C [4]: 0%
- inhibition (HeLa [5]): Active
- LCK [6]: 4.8
- Activity (Mus musculus [7]): -6.3%

SMILES: CC(=O)O[C@H]1[C@H]2[C@H]([C@@H]3[C@@H](O)[C@@H]4[C@H]([C@H](C)C=C5OC(=O)[C@@](C)(O)[C@@]54C)[C@@]3(C)[C@H]1OC(C)=O)[C@@H](O)C(=O)[C@H]1C[C@@H]3O[C@@H]3[C@H](OC(C)=O)[C@]21C [TACCALONOLIDE B]
- inhibition (HeLa [15]): Active
- Activity (HeLa [16]): Active
- Activity (HeLa [17]): Active
- pIC50 (HeLa [8]): 6.72

SMILES: CC(=O)O[C@@H]1[C@H]2[C@@H]3[C@@H](O)C(=O)[C@H]4C[C@@H]5O[C@@H]5[C@H](OC(C)=O)[C@]4(C)[C@H]3C[C@H](OC(C)=O)[C@]2(C)[C@@H]2[C@@H]1[C@]1(C)C(=C[C@H]2C)OC(=O)[C@@]1(C)O [TACCALONOLIDE E]
- mortality at 288 h [18]: 0%
- inhibition (HeLa [19]): Active
- mortality at 288 h [20]: 0%
- Time [21]: 1 days
- LCK [22]: 1.25
- Activity (HeLa [23]): Active
- T/C [24]: 17%
- LCK [25]: 0.25
- T/C [26]: 81%
- pIC50 (HeLa [8]): 6.19
- Activity (HeLa [27]): Active
- Activity (Mus musculus [28]): -4.1%
- Time [29]: 5 days
- Activity (Mus musculus [30]): -2%

SMILES: CC(=O)O[C@@H]1[C@H]2[C@@H]3[C@@H](OC(C)=O)C(=O)[C@@]4(O)C[C@@H]5O[C@@H]5[C@H](OC(C)=O)[C@]4(C)[C@H]3C[C@H](OC(C)=O)[C@]2(C)[C@@H]2[C@@H]1[C@]1(C)C(=C[C@H]2C)OC(=O)[C@@]1(C)O [TACCALONOLIDE R]
- Activity (HeLa [31]): Active
- inhibition (HeLa [32]): Active
- pIC50 (HeLa [8]): 4.88
- Activity (HeLa [33]): Active

SMILES: CC(=O)O[C@@H]1[C@H]2[C@@H]3[C@@H](OC(C)=O)C(=O)[C@@]4(O)C[C@@H]5O[C@@H]5[C@H](OC(=O)CC(C)C)[C@]4(C)[C@H]3C[C@H](OC(C)=O)[C@]2(C)[C@@H]2[C@@H]1[C@]1(C)C(=C[C@H]2C)OC(=O)[C@@]1(C)O [TACCALONOLIDE T]
- Activity (HeLa [34]): Active
- inhibition (HeLa [35]): Active
- pIC50 (HeLa [8]): 6.47
- Activity (HeLa [36]): Active

Further lines, with some results ahead:

- pIC50 (HeLa [8]): 7.49
SMILES: CC(=O)O[C@@H]1[C@H]2[C@H]3[C@H]([C@H](OC(C)=O)[C@H](OC(C)=O)[C@]2(C)[C@@H]2[C@@H]1[C@]1(C)C(=C[C@H]2C)OC(=O)[C@@]1(C)O)[C@@]1(C)[C@@H](OC(C)=O)[C@H]2O[C@H]2C[C@]1(O)C(=O)[C@@H]3OC(C)=O [TACCALONOLIDE AA]
- inhibition (HeLa [9]): Active
- Activity (HeLa [10]): Active
- Activity (HeLa [11]): Active

- pIC50 (HeLa [8]): 5.56
SMILES: CC(=O)O[C@H]1[C@H]2[C@H]([C@@H]3[C@@H](O)[C@@H]4[C@H]([C@H](C)C=C5OC(=O)[C@@](C)(O)[C@@]54C)[C@@]3(C)[C@H]1OC(C)=O)[C@@H](O)C(=O)[C@@]1(O)C[C@@H]3O[C@@H]3[C@H](OC(C)=O)[C@]21C [TACCALONOLIDE AB]
- Activity (HeLa [12]): Active
- inhibition (HeLa [13]): Active
- Activity (HeLa [14]): Active

- pIC50 (HeLa [8]): 6.92
SMILES: CC(=O)O[C@@H]1[C@H]2[C@H]3[C@H]([C@H](OC(C)=O)[C@H](OC(C)=O)[C@]2(C)[C@@H]2[C@@H]1[C@]1(C)C(=C[C@H]2C)OC(=O)[C@@]1(C)O)[C@@]1(C)[C@@H](OC(C)=O)[C@H]2O[C@H]2C[C@]1(O)C(=O)[C@@H]3O [TACCALONOLIDE Z]
- inhibition (HeLa [37]): Active
- Activity (HeLa [38]): Active
- Activity (HeLa [39]): Active
